Measured values from ChEMBL document CHEMBL1287651, “Synthesis and in vitro antibacterial activity of fluoroquinolone derivatives containing 3-(N'-alkoxycarbamimidoyl)-4-(alkoxyimino) pyrrolidines” (2010).
Values after ≈ are worked out from the molar mass of the structure shown.

Tests used:
Assay type in all cases: functional
[1] = tested on: Enterococcus faecium; test: Antibacterial activity against Enterococcus faecium 08-2 after 18 to 24 hrs by twofold serial dilution method
Procedure, shortened: (§1)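 MIC determined by the standard twofold serial dilution method on agar media, screening against Gram-positive and Gram-negative strains. Levofloxacin and gemifloxacin were run alongside as reference drugs.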

[2] = tested on: Pseudomonas aeruginosa; test: Antibacterial activity against Pseudomonas aeruginosa 09-34 after 18 to 24 hrs by twofold serial dilution method; procedure, shortened: as §1
[3] = tested on: Escherichia coli; test: Antibacterial activity against Escherichia coli 08-22 after 18 to 24 hrs by twofold serial dilution method; procedure, shortened: as §1
[4] = tested on: Enterococcus faecalis; test: Antibacterial activity against Enterococcus faecalis 08-10 after 18 to 24 hrs by twofold serial dilution method; procedure, shortened: as §1
[5] = tested on: Staphylococcus epidermidis; test: Antibacterial activity against methicillin-resistant Staphylococcus epidermidis 09-3 after 18 to 24 hrs by twofold serial dilution method
Procedure, shortened: (§2)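 Standard twofold serial agar dilution method on agar media for MIC determination. Screened against representative Gram-positive and Gram-negative strains. Levofloxacin and GMFX served as control drugs.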

[6] = tested on: Enterococcus faecalis; test: Antibacterial activity against Enterococcus faecalis 08-12 after 18 to 24 hrs by twofold serial dilution method; procedure, shortened: as §1
[7] = tested on: Enterococcus faecium; test: Antibacterial activity against Enterococcus faecium 08-7 after 18 to 24 hrs by twofold serial dilution method; procedure, shortened: as §1
[8] = tested on: Escherichia coli; test: Antibacterial activity against Escherichia coli 08-21 after 18 to 24 hrs by twofold serial dilution method; procedure, shortened: as §1
[9] = tested on: Staphylococcus epidermidis; test: Antibacterial activity against methicillin-sensitive Staphylococcus epidermidis 09-3 after 18 to 24 hrs by twofold serial dilution method; procedure, shortened: as §2
[10] = tested on: Staphylococcus aureus; test: Antibacterial activity against Staphylococcus aureus ATCC […] after 18 to 24 hrs by twofold serial dilution method; procedure, shortened: as §1
[11] = tested on: Pseudomonas aeruginosa; test: Antibacterial activity against Pseudomonas aeruginosa ATCC 27853 after 18 to 24 hrs by twofold serial dilution method; procedure, shortened: as §1
[12] = tested on: Staphylococcus epidermidis; test: Antibacterial activity against methicillin-resistant Staphylococcus epidermidis 09-2 after 18 to 24 hrs by twofold serial dilution method; procedure, shortened: as §2
[13] = tested on: Pseudomonas aeruginosa; test: Antibacterial activity against Pseudomonas aeruginosa 09-33 after 18 to 24 hrs by twofold serial dilution method; procedure, shortened: as §1
[14] = tested on: Klebsiella pneumoniae; test: Antibacterial activity against Klebsiella pneumoniae 09-23 after 18 to 24 hrs by twofold serial dilution method; procedure, shortened: as §1
[15] = tested on: Staphylococcus aureus; test: Antibacterial activity against methicillin-resistant Staphylococcus aureus 08-1 after 18 to 24 hrs by twofold serial dilution method; procedure, shortened: as §2
[16] = tested on: Escherichia coli; test: Antibacterial activity against Escherichia coli ATCC 25922 after 18 to 24 hrs by twofold serial dilution method; procedure, shortened: as §1
[17] = tested on: Staphylococcus epidermidis; test: Antibacterial activity against methicillin-sensitive Staphylococcus epidermidis 09-6 after 18 to 24 hrs by twofold serial dilution method; procedure, shortened: as §2
[18] = tested on: Klebsiella pneumoniae; test: Antibacterial activity against Klebsiella pneumoniae 09-22 after 18 to 24 hrs by twofold serial dilution method; procedure, shortened: as §1
[19] = tested on: Pseudomonas aeruginosa; test: Antibacterial activity against Pseudomonas aeruginosa 09-32 after 18 to 24 hrs by twofold serial dilution method; procedure, shortened: as §1
[20] = tested on: Streptococcus pneumoniae; test: Antibacterial activity against Streptococcus pneumoniae 08-4 after 18 to 24 hrs by twofold serial dilution method; procedure, shortened: as §1
[21] = tested on: Pseudomonas aeruginosa; test: Antibacterial activity against Pseudomonas aeruginosa 09-35 after 18 to 24 hrs by twofold serial dilution method; procedure, shortened: as §1
[22] = tested on: Staphylococcus aureus; test: Antibacterial activity against methicillin-sensitive Staphylococcus aureus 08-2 after 18 to 24 hrs by twofold serial dilution method; procedure, shortened: as §2
[23] = tested on: Streptococcus pneumoniae; test: Antibacterial activity against Streptococcus pneumoniae 08-2 after 18 to 24 hrs by twofold serial dilution method; procedure, shortened: as §1
[24] = tested on: Staphylococcus epidermidis; test: Antibacterial activity against methicillin-resistant Staphylococcus epidermidis 09-4 after 18 to 24 hrs by twofold serial dilution method; procedure, shortened: as §2
[25] = tested on: Klebsiella pneumoniae; test: Antibacterial activity against Klebsiella pneumoniae 09-21 after 18 to 24 hrs by twofold serial dilution method; procedure, shortened: as §1

Compound	MIC [1] [µg/mL]	MIC [2] [µg/mL]	MIC [3] [µg/mL]	MIC [4] [µg/mL]	MIC [5] [µg/mL]	MIC [6] [µg/mL]	MIC [7] [µg/mL]	MIC [8] [µg/mL]	MIC [9] [µg/mL]	MIC [10] [µg/mL]	MIC [11] [µg/mL]	MIC [12] [µg/mL]	MIC [13] [µg/mL]	MIC [14] [µg/mL]	MIC [15] [µg/mL]	MIC [16] [µg/mL]	MIC [17] [µg/mL]	MIC [18] [µg/mL]	MIC [19] [µg/mL]	MIC [20] [µg/mL]	further results
CO/N=C1\CN(c2c(F)cc3c(=O)c(C(=O)O)cn(C4CC4)c3c2F)CC1/C(N)=N\OC (stereo not given)	> 128	> 128	> 128	> 128	0.25 (≈ 0.556 µM)	> 128	64 (≈ 142 µM)	> 128	0.125 (≈ 0.278 µM)	0.125 (≈ 0.278 µM)	4 (≈ 8.9 µM)	0.125 (≈ 0.278 µM)	> 128	> 128	0.25 (≈ 0.556 µM)	128 (≈ 285 µM)	0.25 (≈ 0.556 µM)	0.25 (≈ 0.556 µM)	8 (≈ 17.8 µM)	4 (≈ 8.9 µM)	MIC [21]: 8 µg/mL (≈ 17.8 µM); MIC [22]: 0.25 µg/mL (≈ 0.556 µM); MIC [23]: 16 µg/mL (≈ 35.6 µM); MIC [24]: 0.25 µg/mL (≈ 0.556 µM); MIC [25]: > 128 µg/mL
CCO/N=C(/N)C1CN(c2nc3c(cc2F)c(=O)c(C(=O)O)cn3C2CC2)C/C1=N\OC (stereo not given)	> 128	> 128	> 128	> 128	0.25 (≈ 0.56 µM)	> 128	> 128	> 128	0.25 (≈ 0.56 µM)	2 (≈ 4.48 µM)	> 128	2 (≈ 4.48 µM)	> 128	> 128	2 (≈ 4.48 µM)	> 128	0.25 (≈ 0.56 µM)	16 (≈ 35.8 µM)	> 128	> 128	MIC [21]: > 128 µg/mL; MIC [22]: 2 µg/mL (≈ 4.48 µM); MIC [23]: > 128 µg/mL; MIC [24]: 0.125 µg/mL (≈ 0.28 µM); MIC [25]: > 128 µg/mL
CCn1cc(C(=O)O)c(=O)c2cc(F)c(N3C/C(=N\OC)C(/C(N)=N\OC)C3)c(F)c21 (stereo not given)	> 128	> 128	> 128	> 128	0.25 (≈ 0.572 µM)	> 128	> 128	> 128	0.25 (≈ 0.572 µM)	0.25 (≈ 0.572 µM)	128 (≈ 293 µM)	2 (≈ 4.57 µM)	> 128	> 128	0.25 (≈ 0.572 µM)	128 (≈ 293 µM)	0.5 (≈ 1.14 µM)	1 (≈ 2.29 µM)	> 128	1 (≈ 2.29 µM)	MIC [21]: > 128 µg/mL; MIC [22]: 0.25 µg/mL (≈ 0.572 µM); MIC [23]: 1 µg/mL (≈ 2.29 µM); MIC [24]: 0.25 µg/mL (≈ 0.572 µM); MIC [25]: > 128 µg/mL
